Screening results: PubChem BioAssay, several laboratories
This is a sample that favours compounds with a hit; in the whole collection about 2.9% have one here.
SENP8 block-1 = SENP8 (human) protease inhibition | inhibition, % at 20 µM | AID 602440 | 360,000 tested, 0.64% active | recombinant SENP8, Nedd8 substrate fluorescence | Q96LD8; in the data active = inhibition mostly above about 40%, no sharp cut-off; inactive = mostly below about 27%
Target sequence (Q96LD8 whole entry, looked up): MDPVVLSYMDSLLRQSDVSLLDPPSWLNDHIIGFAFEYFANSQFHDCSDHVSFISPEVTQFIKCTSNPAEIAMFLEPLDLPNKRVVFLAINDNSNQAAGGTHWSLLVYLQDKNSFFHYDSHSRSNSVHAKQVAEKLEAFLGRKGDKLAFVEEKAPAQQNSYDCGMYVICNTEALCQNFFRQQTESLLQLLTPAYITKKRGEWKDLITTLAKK
SENP1 FRET inh = blocks the human SENP1 SUMO protease catalytic domain. Q9P0U3. inhibition, % at 10 µM. 360,000 tested, 0.21% active. recombinant SENP1 catalytic domain, CyPet-SUMO1-YPet FRET cleavage. AID 624204;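 active = inhibition at least 30% at 10 µM, raw YFP signal under a set limit, fluorescence ratio 0.5 to 1.5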
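Test system: human SENP1 catalytic domain; medium: Tris pH 8 buffer plus EDTA, NaCl, BME, BSA, NP40, catalase; incubation: 50 min reaction at room temperature; technique: FRET, CFP and YFP emission; controls: no-enzyme low control and enzyme-plus-DMSO high control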
SENP8 block-2 = blocks the human protease SENP8. 330,000 tested, 1.2% active. inhibition, % at 10 µM. AID 2540. purified SENP8, Z-RLRGG-aminoluciferin cleavage, luminescence; in the data active = inhibition above about 50%
SENP6 block = SENP6 protease inhibition; Q9GZR1; Recombinant SENP6 catalytic domain, aminoluciferin luminescence; inhibition, % at 10 µM; 330,000 tested, 1.8% active;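 active = inhibition above about 50% at the single tested dose, limit read from the data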
Target sequence (Q9GZR1 628-1112 limits assumed): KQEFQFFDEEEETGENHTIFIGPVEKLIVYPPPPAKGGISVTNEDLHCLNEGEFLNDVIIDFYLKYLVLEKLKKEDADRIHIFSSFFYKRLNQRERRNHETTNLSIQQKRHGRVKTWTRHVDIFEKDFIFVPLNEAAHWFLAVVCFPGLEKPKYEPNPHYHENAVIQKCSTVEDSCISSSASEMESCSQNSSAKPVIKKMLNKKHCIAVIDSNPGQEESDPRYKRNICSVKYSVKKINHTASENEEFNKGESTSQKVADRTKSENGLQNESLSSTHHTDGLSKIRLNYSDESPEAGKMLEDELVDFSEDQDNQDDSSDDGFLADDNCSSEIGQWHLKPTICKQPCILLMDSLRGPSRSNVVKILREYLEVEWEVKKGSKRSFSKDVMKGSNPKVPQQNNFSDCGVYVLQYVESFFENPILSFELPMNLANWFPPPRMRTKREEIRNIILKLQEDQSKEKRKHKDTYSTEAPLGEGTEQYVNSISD
SENP7 block = blocks the human protease SENP7 | 330,000 tested, 1.5% active | recombinant SENP7, Z-RLRGG-aminoluciferin luminescence, 40 min | Q9BQF6 | AID 434973 | inhibition, % at 5 µM;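 active = inhibition above about 50% at the single test dose, limit read from the data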
HSP90 inh = HSP90 refolding inhibition in rabbit reticulocyte lysate | luciferase refolding luminescence, 3 h | inhibition, % at 5.6 µM | 290,000 tested, 0.91% active | AID 1789;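 active = inhibition above the screen-wide mean plus 3 SD, computed separately per campaign, cut at about 16% in these data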;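 also: inhibitors lower the luminescence because luciferase stays unfolded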
A number is an active result; 0 = inactive; - = no result given.

SMILES | SENP8 block-1 | SENP1 FRET inh | SENP8 block-2 | SENP6 block | SENP7 block | HSP90 inh
Cn1cccc1/C=C1\SC(=S)N(NC(=O)c2ccc(F)cc2)C1=O | 52 | 0 | 0 | 0 | 0 | 0
O=C1/C(=C/c2cccs2)SC(=S)N1c1cccc(O)c1 | 47.8 | 0 | 0 | 0 | 0 | 0
COc1ccc(C2CC(=O)N3CN(Cc4ccco4)CSC3=C2C#N)cc1 (stereo not given) | 0 | 0 | 0 | 0 | 0 | 0
Cc1nnc(N/N=C\c2ccc(-c3cccc(C(=O)O)c3)o2)n1N | 0 | 0 | 0 | 52.4 | 0 | 0
Nc1nn2c(-c3ccccc3)cc(=O)[nH]c2c1N=Nc1ccc(Br)cc1 | 41.4 | 0 | - | - | - | 0
CC[C@@]1(O)C(=O)OCc2c1cc1n(c2=O)Cc2cc3c(N)cccc3nc2-1 | 0 | 32 | 0 | 0 | 0 | -
COc1cc(SC)ccc1C(=O)Nc1ccc2c(c1)OCO2 | 0 | 0 | - | - | - | 0
Cc1ccc2nsnc2c1NC(=O)COc1ccccc1 | 0 | 0 | 0 | 0 | 0 | 0
CCN(C(=O)COC(=O)c1ccc2ccccc2n1)c1c(N)n(Cc2ccccc2)c(=O)[nH]c1=O | 0 | 0 | 0 | 0 | 0 | -
O=C(Cc1cccc(NC(=O)C2CCCN(C(=O)C3CCCCC3)C2)c1)Nc1cccc(C(=O)N2CCCC2)c1 (stereo not given) | 0 | 0 | 0 | 0 | 0 | -
O=c1o[nH]c(-c2ccccc2)c1-c1ccccc1 | 0 | 0 | 0 | 0 | 0 | -
O=C1CCCC/C1=C\Nc1ccc(C(=O)O)c(O)c1 | 0 | 0 | 0 | 62 | 0 | 0
Cc1ccc(C(=O)/C=C/c2ccc3c(c2)OCO3)o1 | 0 | 0 | 0 | 0 | 0 | 0
COc1ccc(CCNC(=O)CC2Nc3ccccc3NC2=O)cc1 (stereo not given) | 0 | 0 | 0 | 0 | 0 | 0
COc1cc([N+](=O)[O-])ccc1-c1ccc(/C=C2\C(=O)ON=C2c2ccccc2)o1 | 0 | 0 | - | - | - | -
NC(N)=Nc1nc2cc([N+](=O)[O-])ccc2o1 | 0 | 0 | 0 | 0 | 0 | 0
COc1ccc(-c2cn3cccc(C)c3n2)cc1F | 0 | 0 | 0 | 0 | 60.0 | 0
Cc1ccc(NS(=O)(=O)c2cc(NC(=O)c3ccc4c(c3)NC(=O)CS4)ccc2C)c(C)c1 | 0 | 0 | 0 | 0 | 0 | 16.7
CN(C1=C(N2CCCCC2)C(=O)c2ccccc2C1=O)c1ccccc1 | 49 | 0 | 0 | 0 | 0 | 0
CCOC(=O)/C=C(\C)Sc1cc(O)c2ccccc2c1O | 48.5 | 0 | - | - | - | 0
CN1CCN(Cn2cc(/C=C/C(=O)c3ccccc3)c3ccccc32)CC1 | 0 | 0 | 0 | 59 | 0 | 0
O=C1C(NS(=O)(=O)c2ccc(Br)cc2)=C(N2CCCCC2)C(=O)c2ccccc21 | 63.6 | 0 | 0 | 0 | 0 | 0
CC(/C=C1\SC(=S)N(NC(=O)c2ccc(C)cc2)C1=O)=C\c1ccccc1 | 40 | 0 | 0 | 0 | 0 | 0
COc1ccc(-c2nc(CN3CCN(Cc4ccccc4)CC3)c(C)o2)cc1 | 0 | 0 | 0 | 0 | 0 | 0
Cc1cc2cc3c(cc2nc1SCC(=O)N1c2ccccc2CC1C)OCO3 (stereo not given) | 0 | 0 | 0 | 0 | 0 | 16.8
SMILES | SENP8 block-1 | SENP1 FRET inh | SENP8 block-2 | SENP6 block | SENP7 block | HSP90 inh
Cc1cccc(C)c1NC(=O)CN(C)C(=O)c1ccc2nc[nH]c2c1 | 0 | 0 | 0 | 0 | 0 | -
Cc1ccn2cc(-c3cnoc3C)nc2c1 | 0 | 0 | 0 | 0 | 0 | 0
Nc1ccc(Oc2ncccn2)cc1 | 82.5 | 0 | 0 | 0 | 0 | 0
COc1ccc(CN2CCN(C(=O)c3ccccc3C(=O)c3ccccc3)CC2)cc1F | 0 | 0 | - | - | - | -
COc1ccccc1NC(=O)CCS(=O)(=O)c1cc2c(cc1Cl)NC(=O)CO2 | 0 | 0 | 0 | 0 | 0 | 0
Cc1ccc(NC(=O)c2cc(-c3ccc(C)c(C)c3O)n[nH]2)cc1C | 0 | 0 | 0 | 0 | 0 | 0
CC(NC(=O)NC1CCCCC1)C(c1cccs1)N1CCN(c2ccccc2)CC1 (stereo not given) | 0 | 0 | 0 | 0 | 0 | 0
Cc1occc1C(=O)N=Nc1c(O)n(C)c2ccccc12 | 0 | 0 | 0 | 73 | 75 | 0
Cc1cc(C(=O)Cn2nc(C(=O)O)c3ccccc3c2=O)c(C)n1-c1ccc(F)cc1 | 0 | 0 | 0 | 0 | 0 | 16.8
CCOC(=O)C1CCN(C2=C(NS(=O)(=O)c3ccc(Cl)cc3)C(=O)c3ccccc3C2=O)CC1 | 49.2 | 0 | 0 | 0 | 0 | 0
Cc1nn(-c2cccc(Cl)c2)nc1C(=O)O | 0 | 0 | 0 | 0 | 0 | 0
O=C1/C(=N\S(=O)(=O)c2cccs2)C([n+]2cccc(Cc3ccccc3)c2)=C([O-])c2ccccc21 | 77.3 | 0 | 0 | 0 | 0 | 0
O=C(O)c1ccc(N=NN2CCCC2)cc1 | 0 | 0 | 0 | 0 | 0 | 0
O=C(OCc1cn([C@@H]2CN(C(=O)C3CCCCC3)[C@@H](c3ccc(Cl)cc3)C[C@H]2O)nn1)c1ccccc1 | 0 | 0 | - | - | - | -
CCc1ccc(CNC(=O)c2ccc(OC3CCN(C(C)=O)CC3)c(OC)c2)nc1 | 0 | 0 | 0 | 0 | 0 | 0
CCC(Oc1ccccc1)C(=O)NC1C(=O)N2C1SC(C)(C)C2C(=O)O (stereo not given) | 0 | 0 | 0 | 0 | 61.4 | 0
Oc1ccc(-c2csc(Nc3ncccn3)n2)cc1 | 0 | 0 | 55.8 | 0 | 71.8 | 0
FC(F)(F)c1nc(SCc2ccccc2)n[nH]1 | 0 | 0 | 0 | 0 | 0 | -
Cc1nc(-c2ccc(Br)cc2)ccc1C(=O)O | 0 | 0 | 0 | 74.6 | 0 | 0
Fc1ccc2nc(N3CCOCC3)sc2c1 | 0 | 0 | 0 | 0 | 0 | 0
C/C(=N\Nc1nc2ccccc2[nH]1)c1ccccn1 | 0 | 0 | 0 | 59.4 | 0 | 19.1
O=c1oc2ccccc2cc1-c1nnc(-c2cccc(Br)c2)o1 | 0 | 0 | 0 | 0 | 0 | -
COC(=O)c1[nH]c2ccccc2c1CN1CCOCC1 | 0 | 0 | 0 | 0 | 0 | 0
CC1(C)Cc2ccccc2C2CC(O)C(=O)N21 (stereo not given) | 40.5 | 0 | 0 | 0 | 0 | 0
CC(=O)N1CCc2cc(N=NC3=C(O)CCCC3=O)ccc21 | 0 | 46.9 | 0 | 0 | 0 | 0
CC(=O)Nc1nc(C)c(-c2csc(Nc3ccccn3)n2)s1 | 0 | 0 | 74 | 87 | 79 | 0
Cc1cc(C)n(-c2ccc(C(=O)Nc3nc4ccccc4s3)cc2)n1 | 0 | 0 | 0 | 0 | 0 | 0
CCC1CCCCN1CCCNC(=O)CCC(=O)N1CC(C)Oc2ccccc21 (stereo not given) | 0 | 0 | 0 | 0 | 0 | 0
O=C(CS(=O)CC(=O)NC12CC3CC(CC(C3)C1)C2)Nc1ccc(F)cc1 (stereo not given) | 0 | 0 | 0 | 0 | 0 | 0
